From ChEMBL document CHEMBL1152317, “Hypoglycemic activity of extracts and compounds from the leaves of Hintonia standleyana and H. latiflora: potential alternatives to the use of the stem bark of these species” (2009) come the findings set out here.

Common to all, as to format: functional
Experiment [1] deals with Rattus norvegicus. Nature of the experiment: Hypoglycemic activity in normal Wistar rat assessed as variation in glycemia at 10 mg/kg administered via intragastric route after 5 hrs by glucose oxidase method relative to control. In short, it runs like this: (§1)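 Normoglycemic rats (180–220 g), 6 per group, standard pellet diet and water ad libitum. Test agent was suspended in 0.05% Tween 80 in saline and given by gavage. Controls got vehicle at 0.5 mL/100 g. Tail-incision blood was sampled at 0 h and after dosing and read by glucometer. Glycemia change was expressed as % of the 0 h value; ANOVA with Dunnett's test versus vehicle.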

The subject of experiment [2] is Rattus norvegicus. Nature of the experiment: Antihyperglycemic activity in streptozotocin-induced diabetic Wistar rat assessed as variation in glycemia at 10 mg/kg administered via intragastric route 7 days after streptozotocin challenge measured after 1.5 hrs of compound administration by glucose oxidase method relative to control. In short, it runs like this: (§2)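 Diabetes induced by single ip streptozotocin 50 mg/kg in 0.1 M citrate buffer pH 4.5; rats with glucose above 250 mg/dL after 7 days included. Rats 180–220 g, 6 per group. Test agent suspended in 0.05% Tween 80 in saline, given intragastrically; vehicle controls. Tail-vein blood sampled at 0 h and after dosing; glucometer reading; % change calculated from 0 h value.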

Experiment [3] has as its system Rattus norvegicus. As to the kind of experiment: Hypoglycemic activity in normal Wistar rat assessed as variation in glycemia at 10 mg/kg administered via intragastric route after 9 hrs by glucose oxidase method relative to control. In short, it runs like this:
as §1

In experiment [4] the test system is Rattus norvegicus. Nature of the experiment: Antihyperglycemic activity in streptozotocin-induced diabetic Wistar rat assessed as variation in glycemia at 10 mg/kg administered via intragastric route 7 days after streptozotocin challenge measured after 7 hrs of compound administration by glucose oxidase method relative to control. In a few lines: as §2
Experiment [5] has as its system Rattus norvegicus. As to the kind of experiment: Antihyperglycemic activity in streptozotocin-induced diabetic Wistar rat assessed as variation in glycemia at 10 mg/kg administered via intragastric route 7 days after streptozotocin challenge measured after 3 hrs of compound administration by glucose oxidase method relative to control. In a few lines: as §2
Experiment [6] relates to Rattus norvegicus. Nature of the experiment: Antihyperglycemic activity in streptozotocin-induced diabetic Wistar rat assessed as variation in glycemia at 10 mg/kg administered via intragastric route 7 days after streptozotocin challenge measured after 9 hrs of compound administration by glucose oxidase method relative to control. In short, it runs like this: as §2
In experiment [7] the test system is Rattus norvegicus. As to the kind of experiment: Antihyperglycemic activity in streptozotocin-induced diabetic Wistar rat assessed as variation in glycemia at 10 mg/kg administered via intragastric route 7 days after streptozotocin challenge measured after 5 hrs of compound administration by glucose oxidase method relative to control. In a few lines:
as §2

Experiment [8] concerns Rattus norvegicus. Nature of the experiment: Hypoglycemic activity in normal Wistar rat assessed as variation in glycemia at 10 mg/kg administered via intragastric route after 7 hrs by glucose oxidase method relative to control. In short, it runs like this: as §1
For experiment [9], the system named is Rattus norvegicus. As to the kind of experiment: Hypoglycemic activity in normal Wistar rat assessed as variation in glycemia at 10 mg/kg administered via intragastric route after 3 hrs by glucose oxidase method relative to control. In a few lines: as §1
Experiment [10] relates to Rattus norvegicus. As to the kind of experiment: Hypoglycemic activity in normal Wistar rat assessed as variation in glycemia at 10 mg/kg administered via intragastric route after 1.5 hrs by glucose oxidase method relative to control. In a few lines:
as §1

Consider `CC(=O)OC[C@H]1O[C@@H](Oc2cc(O)cc3oc(=O)cc(-c4ccc(O)c(O)c4)c23)[C@H](O)[C@@H](O)[C@H]1O`, for which the Activity is given as -28.6% in the experiment on Rattus norvegicus [1]; -5% with Rattus norvegicus [2]; -30.6% in the experiment on Rattus norvegicus [3]; -34.7% with Rattus norvegicus [4]; -20.7% with Rattus norvegicus [5]; -37.2% with Rattus norvegicus [6]. Also, the Activity is -29.5% in the experiment with Rattus norvegicus [7], -25% in the experiment with Rattus norvegicus [8], -29.9% in the experiment with Rattus norvegicus [9] and -9.2% with Rattus norvegicus [10].
As to `CC(=O)OC[C@H]1O[C@@H](Oc2cc(O)cc3oc(=O)cc(-c4ccc(O)cc4)c23)[C@H](O)[C@@H](O)[C@H]1O`, the Activity with Rattus norvegicus [1] is on record as -20.9%; in the experiment with Rattus norvegicus [2] it was -11%; in the experiment with Rattus norvegicus [3], -24%; in the experiment with Rattus norvegicus [4] it was -25.2%; with Rattus norvegicus [5] it was -24.9%; with Rattus norvegicus [6] it was -27.1%. Besides, the Activity in the experiment with Rattus norvegicus [7] is -22.7%; with Rattus norvegicus [8], -27.2%; in the experiment on Rattus norvegicus [9], -17.8%; in the experiment on Rattus norvegicus [10], -10.3%.
With `COc1ccc(Cl)cc1C(=O)NCCc1ccc(S(=O)(=O)NC(=O)NC2CCCCC2)cc1` [GLYBURIDE], the Activity was -47.6% in the experiment on Rattus norvegicus [1]; -13.7% in the experiment with Rattus norvegicus [2]; -37.1% in the experiment with Rattus norvegicus [3]; -35.2% in the experiment on Rattus norvegicus [4]; -35.5% with Rattus norvegicus [5]; -36.7% in the experiment with Rattus norvegicus [6]. Further, the Activity in the experiment with Rattus norvegicus [7] is -35.9%; in the experiment on Rattus norvegicus [8], -41.8%; in the experiment with Rattus norvegicus [9], -30.1%; with Rattus norvegicus [10], -8.4%.
